IDH1 mut inh – IDH1 R132H (human) inhibition | O75874 | IDH1 R132H reductase, diaphorase/resazurin fluorescence, 60 min | inhibition, % at 10 µM | 70,000 tested, 0.18% active; in the data active = inhibition above about 34%; inconclusive = no clear call, values can overlap the other calls; inactive = below about 11%
Target sequence (O75874 whole entry R132H): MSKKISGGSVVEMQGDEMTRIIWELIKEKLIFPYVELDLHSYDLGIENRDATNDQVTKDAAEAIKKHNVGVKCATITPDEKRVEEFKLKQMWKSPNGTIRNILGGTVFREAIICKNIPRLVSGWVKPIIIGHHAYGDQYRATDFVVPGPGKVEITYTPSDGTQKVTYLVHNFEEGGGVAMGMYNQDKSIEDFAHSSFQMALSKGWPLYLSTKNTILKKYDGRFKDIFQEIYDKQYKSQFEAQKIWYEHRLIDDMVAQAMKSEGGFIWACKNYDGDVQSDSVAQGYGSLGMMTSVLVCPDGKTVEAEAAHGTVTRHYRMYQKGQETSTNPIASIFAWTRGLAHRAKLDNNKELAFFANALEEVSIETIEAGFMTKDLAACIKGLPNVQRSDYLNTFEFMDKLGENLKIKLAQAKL
T cruzi growth-1 – blocks T. cruzi growth in NIH3T3 culture; 77,000 tested, 5.9% active; AID 624255; inhibition, % at 8.34 µM; T. cruzi beta-gal in NIH3T3, GalScreen luminescence, 90 h;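 active = mean inhibition above about 93%, with at least 55% of replicates each passing it, limit read from the data, passing the limit was not always enough; inconclusive = only one of those two conditions holds; inactive = neither condition holds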
KDM4C inh – inhibitors of human demethylase GASC-1 KDM4C; inhibition, % at 12.5 µM; 96,000 tested, 0.15% active; Q9H3R0; AID 720574; GST-KDM4C 2-372, H3K9me3 peptide, LANCE TR-FRET;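 active = mean replicate inhibition above about 25%, with at least 55% of replicates also reaching it, limit read from the data, passing the limit was not always enough; inconclusive = only one of those two conditions met; inactive = neither condition met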
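Material: GST-tagged GASC-1 (JMJD2C) catalytic fragment, aa 2-372 / Quantity: enzyme final amount 10 nM / Medium: HEPES buffer, pH 7.5, plus ascorbate / Doses: one test concentration per compound / Incubation: 30 min reaction, 60 min detection, RT / Measured by: LANCE TR-FRET / Read-out: inhibition from TR-FRET ratio decrease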
T cruzi growth-2 – Trypanosoma cruzi proliferation inhibition | shares compounds with T cruzi growth-1 | T. cruzi beta-gal in NIH3T3, GalScreen luminescence, 90 h | inhibition, % at 8.35 µM | 5,600 tested, 72% active;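 active = mean replicate inhibition above about 95% and at least 55% of replicates individually reaching it, limit read from the data; inconclusive = only one of the two criteria is met; inactive = neither criterion is met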
T cruzi growth-3 – blocks T. cruzi growth in NIH3T3 host cells. shares compounds with T cruzi growth-1. inhibition, % at 2.09 µM. T. cruzi beta-gal in NIH3T3, GalScreen luminescence, 90 h. 5,600 tested, 21% active;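 active = mean inhibition above about 95%, with at least 55% of replicates also reaching it, limit read from the data; inconclusive = meets just one of the two conditions; inactive = meets neither condition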
NIH3T3 tox – cytotoxicity in mouse NIH/3T3 fibroblasts; cytotoxicity (signal decrease), % at 8.35 µM; AID 651742; NIH/3T3 viability, CellTiter-Glo ATP luminescence, 90 h; 5,600 tested, 14% active; shares compounds with T cruzi growth-1;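 active = mean signal decrease across replicates above about 35% based on untreated-well scatter, with enough replicates individually passing, limit read from the data; inconclusive = no rule stated though some were filed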
3T3 cytotox 2 – cytotoxicity in mouse NIH/3T3 fibroblasts; shares compounds with T cruzi growth-1; NIH/3T3 viability, CellTiter-Glo ATP luminescence, 90 h; inhibition, % at 24.9 µM; 5,600 tested, 56% active;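 active = mean loss of cell viability signal at or above a set limit, and enough replicates individually reaching it; inconclusive = meets only the mean limit or only the replicate share; inactive = meets neither condition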
Large screens that a line does not name were inactive (follow-up assays come after a bar, where shown). This excerpt belongs to a sample that is enriched for hits.

CCc1cccc(C)c1NC(=O)CSc1nnc(-c2ccccc2)n1-c1ccccc1	none (no result: T cruzi growth-1, KDM4C inh)
COc1ccccc1C#Cc1ccc2c(c1)[C@H]1[C@H](CCN1C(=O)c1ccncc1)[C@@H](CO)N2	none (no result: IDH1 mut inh, T cruzi growth-1)
C[C@H]1CN([C@@H](C)CO)S(=O)(=O)c2ccc(-c3ccncc3)cc2O[C@H]1CN(C)Cc1ccccn1	T cruzi growth-1 103 (no result: IDH1 mut inh) | T cruzi growth-2 97 | T cruzi growth-3 inactive | NIH3T3 tox inactive | 3T3 cytotox 2 28
COc1ccccc1C#Cc1ccc2c(c1)[C@@H]1[C@@H](CCN1C(=O)c1ccccc1)[C@@H](CO)N2	T cruzi growth-1 104.1 (no result: IDH1 mut inh) | T cruzi growth-2 105.6 | T cruzi growth-3 inactive | NIH3T3 tox inactive | 3T3 cytotox 2 inactive
CC(C)NC(=O)N1CC[C@@H]2[C@@H](CO)N(C)c3ccc(-c4ccc(F)cc4)cc3[C@@H]21	T cruzi growth-1 100 (no result: IDH1 mut inh) | T cruzi growth-2 105 | T cruzi growth-3 101 | NIH3T3 tox inactive | 3T3 cytotox 2 49
C[C@H]1CN([C@@H](C)CO)S(=O)(=O)c2ccc(C#Cc3ccc(F)cc3)cc2O[C@@H]1CN(C)S(C)(=O)=O	T cruzi growth-1 122 | T cruzi growth-2 102 | T cruzi growth-3 inactive | NIH3T3 tox inconclusive | 3T3 cytotox 2 87
O=C(NCc1ccco1)c1cc([N+](=O)[O-])ccc1Sc1nc2ccccc2[nH]1	none (no result: T cruzi growth-1, KDM4C inh)
C[C@H](NC(=O)C[C@H]1C[C@H]2c3cc(NC(=O)Nc4ccc(C(F)(F)F)cc4)ccc3O[C@H]2[C@@H](CO)O1)c1ccccc1	T cruzi growth-1 inconclusive | T cruzi growth-2 inactive | T cruzi growth-3 inactive | NIH3T3 tox inactive | 3T3 cytotox 2 inactive
OC[C@@H]1[C@@H](c2ccc(-c3cccnc3)cc2)[C@@H]2CN(CC3CCOCC3)CCCCN12	none (no result: IDH1 mut inh, KDM4C inh)
N#Cc1c(C(F)(F)F)cc(-c2ccco2)nc1SCC(=O)Nc1cccc(C(F)(F)F)c1	none (no result: T cruzi growth-1, KDM4C inh)
C[C@H]1CN([C@@H](C)CO)S(=O)(=O)c2ccc(C#Cc3ccccc3F)cc2O[C@@H]1CN(C)C(=O)Cc1ccncc1	none (no result: T cruzi growth-1)
C[C@H]1CN([C@@H](C)CO)C(=O)c2cc(C#Cc3cccc(F)c3)cnc2O[C@H]1CN(C)C(=O)C1CCCCC1	none
Cc1ccc(OCC(=O)Nc2ccc3oc(-c4ccc(F)cc4Cl)nc3c2)cc1	none (no result: T cruzi growth-1, KDM4C inh)
C[C@@H]1CCCCO[C@@H](CN(C)C(=O)Nc2ccc3c(c2)OCO3)[C@@H](C)CN([C@H](C)CO)C(=O)c2cc(NC(=O)CCCN(C)C)ccc2O1	T cruzi growth-1 110.7 (no result: IDH1 mut inh) | T cruzi growth-2 inconclusive | T cruzi growth-3 inactive | NIH3T3 tox inactive | 3T3 cytotox 2 inactive
CC(C)NC(=O)Nc1ccc2c(c1)C(=O)N([C@H](C)CO)C[C@@H](C)[C@H](CN(C)Cc1ccccc1)O2	none
C[C@@H]1CN([C@@H](C)CO)C(=O)c2cc(NC(=O)Nc3ccc(C(F)(F)F)cc3)ccc2O[C@@H]1CN(C)Cc1ccccc1	none
C[C@H]1CN([C@@H](C)CO)S(=O)(=O)c2ccc(C3=CCCCC3)cc2O[C@@H]1CN(C)C(=O)c1ccccc1	none (no result: IDH1 mut inh)
CC(C)CC#Cc1ccc2c(c1)O[C@@H](CN(C)C(=O)c1ccccc1F)[C@@H](C)CN([C@H](C)CO)S2(=O)=O	T cruzi growth-1 99.5 | T cruzi growth-2 inactive | T cruzi growth-3 inactive | NIH3T3 tox inactive | 3T3 cytotox 2 102.7
COc1ccccc1NC(=O)N[C@H]1CC[C@H](CCn2cc(-c3ccccc3OC)nn2)O[C@@H]1CO	T cruzi growth-1 149 (no result: KDM4C inh) | T cruzi growth-2 inactive | T cruzi growth-3 inactive | NIH3T3 tox inactive | 3T3 cytotox 2 inconclusive
O=c1c(F)cn(CC2CC(c3ccccc3)=NO2)c(=O)n1CC1CC(c2ccccc2)=NO1 (centres undefined)	none (no result: T cruzi growth-1, KDM4C inh)

Assay outcomes deposited in PubChem BioAssay by Broad Institute.
